14-3-3 Bad PPI: disrupts binding of bovine 14-3-3 zeta to phospho-Bad peptide; 0.71% of 220,000 active; inhibition, % at 21.7 µM; TR-FRET 14-3-3zeta/Dy647-pBad peptide displacement, 1 h;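 active = inhibition above about 70%, limit read from the data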
EBV gp42 block: inhibitors of Epstein-Barr virus glycoprotein 42 | Fluorescence polarization binding assay, mP read-out | AID 1085 | 0.42% of 220,000 active | inhibition, % (tested at 21.74 µM)
PKD1 kinase inh: inhibitors of human PKD1 kinase. Q15139. PKD1 kinase fluorescence polarization assay. inhibition, % (test concentration not listed). 0.056% of 200,000 active. AID 797
eIF4E 4G PPI: eIF4E/eIF4G interaction inhibition in translation initiation; P63073+Q04637; TR-FRET eIF4E-eIF4GI(517-606) binding, 2 h; inhibition, % at 21.7 µM; 0.37% of 220,000 active; AID 782;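 active = inhibition above about 30%, limit read from the data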
RBBP9 inh: inhibitors of human serine hydrolase RBBP9; O75884; inhibition, % at 7.94 µM; recombinant RBBP9, FP-Rh probe fluorescence polarization; 0.2% of 220,000 active;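 active = inhibition above the campaign mean of all tested compounds plus 3 SD, cut at about 14% in these data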
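System: RBBP9 protein / Quantity: 2.5 µM RBBP9 dispensing solution, before mixing / Also added: Serine-hydrolase probe FP-Rh, 375 nM pre-mixing / Dosing: 7.94 µM single dose, 0.794% DMSO / Timing: enzyme-compound preincubation 30 min, then probe labeling 45 min, 25 °C / Signal: FP readout at 525/598 nm / Controls: DMSO-treated enzyme wells and wells lacking RBBP9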
Each line names hits and unclear results; the compound was inactive in the other large screens; [ ] = dose if it differs, or a comment. A selection: hits, their analogues and other compounds. The true share with any hit is near 1.6%. Rule as the data show it, unless noted: active = inhibition above about 50%; inactive = the rest.

O=S(=O)(c1ccc(NC(=S)N/N=C/c2c3ccccc3cc3ccccc23)cc1)N1CCOCC1	EBV gp42 block 63
Nc1c(C(=O)Nc2ccc(Cl)c(Cl)c2)sc2nc(-c3cccnc3)ccc12	14-3-3 Bad PPI 95[fluorescence artefact?]
COc1ccccc1-c1nc(-c2ccc(Br)cc2)no1	none
COc1ccc(NC(=O)CN2C(=O)/C(=C3\SC(=S)N(C4CCS(=O)(=O)C4)C3=O)c3ccccc32)cc1 (stereo unspecified)	EBV gp42 block 61 (no result: PKD1 kinase inh)
O=C(OCc1cc(=O)n2c(n1)sc1ccccc12)c1ccc(O)cc1O	eIF4E 4G PPI 33
Cc1nn(CCOc2cccc(Br)c2)c(C)c1[N+](=O)[O-]	none
O=Nc1ccc(NOC(=O)c2ccccc2Br)cc1	none
Cc1ccc(-c2ccc(/C=N/NC(=S)Nc3ccccc3)o2)cc1[N+](=O)[O-]	none
OCCC1CN(Cc2ccccc2OC2CCCC2)CCN1Cc1ccsc1 (stereo unspecified)	none
COc1cc(/C=N/NC2=NCCCCC2)ccc1O	none (no result: PKD1 kinase inh)
CC1CCc2c(sc(NC(=O)CSc3ncnc4c3cnn4-c3ccccc3Cl)c2C#N)C1 (stereo unspecified)	none
O=C(CN1C(=O)/C(=C2\SC(=S)N(C3CCS(=O)(=O)C3)C2=O)c2ccccc21)Nc1ccc(F)cc1 (stereo unspecified)	none (no result: PKD1 kinase inh)
COc1cccc(NC2=NCC(=O)N2Cc2cccs2)c1	14-3-3 Bad PPI 71
CC(C)C(c1nnnn1CCc1ccccc1)N1CCOCC1 (stereo unspecified)	14-3-3 Bad PPI 70
Cc1ccc(CN2CCN(/N=C/c3cccs3)CC2)cc1	none
C=CCc1cccc(C=Nc2cc(Br)ccc2O)c1O	EBV gp42 block 101
CCn1c2ccccc2c2cc(NC(=O)c3coc(=O)c(Br)c3)ccc21	EBV gp42 block 97 (no result: PKD1 kinase inh)
CN1CCN(CCCNC(=O)c2ccc(/C=C3/Sc4ccccc4N(Cc4cccc(Cl)c4)C3=O)cc2)CC1	14-3-3 Bad PPI 77
Cc1ccnc(NC(=O)Cc2ccc(F)cc2)n1	eIF4E 4G PPI 85 (no result: PKD1 kinase inh)
O=C(O)CCCCCN1C(=O)/C(=C\c2cn(-c3ccccc3)nc2-c2cccs2)SC1=S	eIF4E 4G PPI 45 (no result: PKD1 kinase inh)
O=S(=O)(c1ccc2c(c1)OCCO2)N1CCN(Cc2ccc3c(c2)OCO3)CC1	none
CN(C)c1nc2ccccc2c(N)c1-c1ccccc1	14-3-3 Bad PPI 77
CCn1c2ccccc2c2cc(NC(=O)c3ccc(=O)oc3)ccc21	EBV gp42 block 127 (no result: PKD1 kinase inh)
O=C(NCCc1cccs1)C1CC(c2ccccc2F)=NO1 (stereo unspecified)	none (no result: PKD1 kinase inh, RBBP9 inh)
CN(C)S(=O)(=O)c1cccc(-n2sc3ccccc3c2=O)c1	eIF4E 4G PPI 56
N=C1/C(=C/c2ccc(-c3cccc(C(=O)O)c3)o2)C(=O)N=C2SC=C(c3ccccc3)N12	14-3-3 Bad PPI 93, EBV gp42 block 67, eIF4E 4G PPI 80
C/C(=N\NC(=O)Cc1c(C)[nH][nH]c1=O)c1cccc(Br)c1	eIF4E 4G PPI 97 (no result: PKD1 kinase inh)
c1ccc2c(c1)CCCN2Cc1nnnn1CC1CCCO1 (stereo unspecified)	EBV gp42 block 71
COc1ccc(Nc2ccc(S(=O)(=O)N3CCCCC3)cc2[N+](=O)[O-])cc1Cl	none
O=C(NCCN1CCNCC1)c1ccccn1	14-3-3 Bad PPI 73
COc1ccc(S(=O)(=O)c2ccc(OC)cc2)cc1	none
CCc1ccc(CN(C)C(=O)CCc2nc3ccccc3n(-c3ccc(OC)cc3)c2=O)cc1	none
CN(Cc1ccccc1)C(=O)N1CCOCC1	none (no result: PKD1 kinase inh)
O=S(=O)(c1ccc2c(c1)oc1ccccc12)N1CCOCC1	14-3-3 Bad PPI active[fluorescence artefact?]
C/C(=N/NC(=O)CSc1nc2ccccc2s1)c1ccncc1	none (no result: PKD1 kinase inh)
CCOC(=O)N1CCC(NC(=O)c2ccc3c(c2)sc2nc(-c4cccc(OC)c4)cn23)CC1	14-3-3 Bad PPI 75
O=C(O)c1ccc(-c2cccc([N+](=O)[O-])c2)o1	none (no result: PKD1 kinase inh)
O=C(OCc1cc(=O)n2c(n1)sc1ccccc12)c1cccc(O)c1	none
CN(C)/C=N/C1=C(C#N)C(c2cccs2)c2ccc3ccccc3c2O1 (stereo unspecified)	none
COc1cccc2c1C(=O)c1c(O)c3c(c(O)c1C2=O)C[C@@](O)(C(=O)CO)C[C@@H]3O[C@H]1C[C@H](N)[C@H](O)[C@H](C)O1	14-3-3 Bad PPI 96[fluorescence artefact?], EBV gp42 block active, PKD1 kinase inh 75, eIF4E 4G PPI 50[fluorescence artefact?]
Cc1c(C(=O)/C=C/N(C)C)nnn1-c1ccc(Cl)cc1C#N	none (no result: PKD1 kinase inh)
Cc1ccc(NC(=O)CN(C)C(=O)c2n[nH]c(=O)c3ccccc23)cc1	none
COc1ccc(N2CCN(C(c3cccc(OC)c3OC)c3nnnn3C3CCCC3)CC2)cc1 (stereo unspecified)	14-3-3 Bad PPI 77
Cc1ccc(CNC(=O)CCC2CCCN(Cc3cc4ccccc4o3)C2)o1 (stereo unspecified)	none (no result: PKD1 kinase inh)
COc1ccc(Nc2ccc(S(=O)(=O)N3CCCCC3)cc2[N+](=O)[O-])cc1	14-3-3 Bad PPI 85
O=C(COc1ccccc1)NCCc1cn2ccsc2n1	none
CN1C[C@@H]2C[C@@H](c3cccn3-c3nccs3)N3CCC[C@@]23C1=O	none
Cc1ccc(NC2=NCC(=O)N2Cc2cccs2)cc1C	none
O=C(N/N=C/c1cc(Br)cc(Br)c1O)c1ccncc1	none
CC(C)(C)c1c(Cl)c(O)c(-c2ccccc2)c(=O)n1-c1ccccc1	14-3-3 Bad PPI 80, eIF4E 4G PPI 33
COc1ccc(OC)c(/C=C2\SC(=S)N(Cc3cccnc3)C2=O)c1	EBV gp42 block 142
O=S(=O)(c1ccc(N2CCOCC2)nc1)N(Cc1ccccn1)Cc1ccccn1	none (no result: PKD1 kinase inh)
CCOc1ccc(Nc2nc(CC(=O)OC)cc(=O)[nH]2)cc1	14-3-3 Bad PPI 89
O=S(=O)(c1ccc2nc(Cc3ccccc3)[nH]c2c1)N1CCOCC1	14-3-3 Bad PPI 88
CCS(=O)(=O)c1cc([N+](=O)[O-])c(Sc2ccccc2NC(C)=O)s1	none (no result: PKD1 kinase inh)
O=C(O)C1Cc2ccccc2CN1S(=O)(=O)/C=C/c1ccccc1 (stereo unspecified)	14-3-3 Bad PPI 86
CCCCC#Cc1cncc(C(=O)N/N=C/c2cccc(OC)c2)c1	none (no result: PKD1 kinase inh)
Cc1cccc(NC(=S)NC(C)C(c2ccccc2)N2CCN(C)CC2)c1C (stereo unspecified)	none
COc1ccc(CN2C(=O)CN=C2Nc2cccc(C)c2C)cc1	14-3-3 Bad PPI 82
CC(C)c1ccc(N(CC(=O)NCC2CCCO2)C(=O)Cn2nnc(-c3cccs3)n2)cc1 (stereo unspecified)	none
COc1cc(N2CCCC2)c(OC)cc1/C=C(/C#N)c1ccc(F)cc1	EBV gp42 block 139
CC1(C)CC(=O)C2=C(C1)OC1OC(=O)CC21C (stereo unspecified)	none
CCCCC(=O)NC1(C(F)(F)F)NC(=O)N(C)C1=O (stereo unspecified)	none (no result: PKD1 kinase inh)

Compound activity: PubChem BioAssay, several laboratories
